In experiment [1] the test system is Mus musculus. The experiment can be described thus: Sedative-hypnotic activity in Swiss Albino mouse assessed as CNS depression at 5 mg/kg, po after 1 hr. It is filed as functional. The method in brief: (§1)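 The basal motor activity score was recorded first. Compound was then given orally in 1% CMC, and scores were taken at 1, 2 and 3 h post-dose. % reduction in motor activity = [(A−B)/A]×100, with A the basal score and B the post-treatment score. Significance was tested by Student's t-test.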

In experiment [2] the test system is Mus musculus. The experiment can be described thus: Sedative-hypnotic activity in Swiss Albino mouse assessed as CNS depression at 5 mg/kg, po after 2 hrs. It is filed as functional. The method in brief: as §1
For experiment [3], the system named is Mus musculus. The experiment can be described thus: Sedative-hypnotic activity in Swiss Albino mouse assessed as CNS depression at 5 mg/kg, po after 3 hrs. It is filed as functional. The method in brief:
as §1

Experiment [4] has as its system Cavia porcellus. The experiment can be described thus: Antihistaminic activity against Dunkin-Hartley guinea pig assessed as protection against histamine-induced bronchospasm at 10 mg/kg, po. It is filed as functional. The method in brief: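 Male Dunkin Hartley guinea pigs (250–300 g), fasted 12 h, six per group. Dosed orally in 1% CMC, then challenged with histamine aerosol (0.2% aqueous histamine acid chloride) sprayed from a pocket nebulizer into a closed cage. Preconvulsion onset time was recorded, and animals stable beyond 6 min counted as protected. Mean preconvulsion time vs control expressed as % protection.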

Experiment [5] relates to Cavia porcellus. The experiment can be described thus: Antihistaminic activity against Dunkin-Hartley guinea pig assessed as protection against histamine-induced bronchospasm at 10 mg/kg, po.

In the case of `Cc1ccccc1-n1c(=O)c2ccccc2n2c(CN3CCNCC3)nnc12`, the Activity in the experiment on Mus musculus [1] is 12%; in the experiment on Mus musculus [2], 13%; in the experiment on Mus musculus [3], 9%; with Cavia porcellus [4], 70.7%.
For the molecule `CN(C)CCC(c1ccc(Cl)cc1)c1ccccn1.O=C(O)/C=C\C(=O)O` (centres undefined) [CHLORPHENIRAMINE MALEATE], the Activity in the experiment on Mus musculus [1] was 37%; in the experiment with Mus musculus [2], 32%; with Mus musculus [3], 22%; in the experiment on Cavia porcellus [5], 71%.
For the molecule `Cc1ccccc1-n1c(=O)c2ccccc2n2c(C)nnc12`, the Activity stood at 11% with Mus musculus [1], 14% in the experiment on Mus musculus [2], 8% with Mus musculus [3] and 72.45% with Cavia porcellus [4].
On to `Cc1ccccc1-n1c(=O)c2ccccc2n2c(N3CCOCC3)nnc12`, for which the Activity with Mus musculus [1] came to 10%; in the experiment on Mus musculus [2], 15%; in the experiment with Mus musculus [3], 10%; in the experiment with Cavia porcellus [4], 70.33%.
As to `CCc1nnc2n(-c3ccccc3C)c(=O)c3ccccc3n12`, the Activity stood at 13% in the experiment with Mus musculus [1], 14% with Mus musculus [2], 9% in the experiment with Mus musculus [3] and 70.78% in the experiment with Cavia porcellus [4].
Regarding `Cc1ccccc1-n1c(=O)c2ccccc2n2c(CCl)nnc12`, the Activity in the experiment on Mus musculus [1] is on record as 8%; in the experiment on Mus musculus [2], 13%; with Mus musculus [3], 4%; with Cavia porcellus [4] it was 68.56%.
For `Cc1ccccc1-n1c(=O)c2ccccc2n2c(CN3CCCCC3)nnc12` the same measures were 13%, 16%, 9% and 69.47%.
For `Cc1ccccc1-n1c(=O)c2ccccc2n2c(N3CCCC3)nnc12` the same measures were 10%, 14%, 7% and 68.81%.
On to `Cc1ccccc1-n1c(=O)c2ccccc2n2cnnc12`, for which the Activity in the experiment with Mus musculus [1] turned out to be 9%; with Mus musculus [2], 11%; with Mus musculus [3] it was 5%; in the experiment with Cavia porcellus [4], 69.87%.
For `CCCc1nnc2n(-c3ccccc3C)c(=O)c3ccccc3n12` the same measures were 13%, 17%, 8% and 69.47%.
Turning to `Cc1ccccc1-n1c(=O)c2ccccc2n2c(CN3CCN(C)CC3)nnc12`, the Activity in the experiment with Mus musculus [1] was 12%; in the experiment with Mus musculus [2], 18%; with Mus musculus [3] it was 10%; in the experiment with Cavia porcellus [4], 72.05%.
